Activity calls are given as the source filed them. No cut-off for these calls is given here.
Tests used:
[1] = Cytotoxicity against human A549-ACE2 cells; format: toxicity, cell-based
Method in brief: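 A549-ACE2 cells (2,000/well) were exposed to compounds for 72 h. Viability was read as CellTiter-Glo luminescence. Controls were 0.5% DMSO and 10 µM camptothecin. Values come from triplicate dose-response curves.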

SARS-CoV-2 = test: Antiviral activity against SARS-CoV-2 BetaCoV/France/IDF0372/2020 infected human A549-ACE2 cells assessed as inhibition of viral replication by qRT-PCR analysis; format: functional, organism-based; settings: Severe acute respiratory syndrome coronavirus 2, BetaCoV/France/IDF0372/2020, A549-ACE2
[2] = test system: Severe acute respiratory syndrome coronavirus 2; test: (§1) Inhibition of SARS-CoV-2 N-terminus His tagged nsp10/nsp16 complex expressed in Escherichia coli using [3H]SAM as substrate by scintillation proximity assay
Method in brief: (§2)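 Compounds were serially titrated from 8 µM to 2 mM DMSO stocks, giving 5% DMSO final. They were preincubated 2 h at 23 °C with 125 nM nsp10–nsp16 (8:1) in 50 mM Tris-HCl pH 7.5, 1.5 mM MgCl2, 1 mM TCEP and 0.01% Triton X-100. Then 0.8 µM RNA and 2 µM SAM (30% 3H-SAM) were added for 30 min at 23 °C. Radioactivity was read. Tests were in triplicate, with curves constrained to 0–100.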

[3] = target: Replicase polyprotein 1ab (Severe acute respiratory syndrome coronavirus 2, UniProt P0DTD1); test: (§3) Inhibition of SARS-CoV-2 nsp14 guanine-N7-methyltransferase activity
Method in brief: (§4)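 Compounds were serially titrated from 8 µM to 2 mM DMSO stocks, giving 5% DMSO final. They were preincubated 2 h at 23 °C with 1.5 nM nsp14 in 20 mM Tris-HCl pH 7.5, 0.25 mM MgCl2, 1 mM TCEP and 0.01% Triton X-100. Then 50 nM RNA and 0.25 µM 3H-SAM were added for 20 min. Radioactivity was read. Tests were in triplicate, with SAH as positive control and curves constrained to 0–100.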

[4] = target: Replicase polyprotein 1ab (Severe acute respiratory syndrome coronavirus 2) (UniProt P0DTD1); test: as §3; method in brief: as §4
[5] = as §1; design: species or system Severe acute respiratory syndrome coronavirus 2; method in brief: as §2

Row | Structure (SMILES) | CC50 [1] [µM] | EC50 (SARS-CoV-2) [µM] | inhibition [2] | IC50 [3] [µM] | inhibition [4] | IC50 [5] [µM]
1 | COc1cc(CN2C[C@H]3O[C@]4(C2)CN(S(=O)(=O)c2ccc(C)cc2)[C@]2(C(C)C)CC[C@H](O)[C@H]3[C@H]42)cc(OC)c1 | 13 | 5.6 |  |  |  | 
2 | CNC(=O)N1C[C@H]2O[C@]3(C1)CN(S(=O)(=O)c1ccc(C)cc1)[C@]1(C(C)C)CC[C@H](O)[C@H]2[C@H]31 | > 50 | > 50 |  |  |  | 
3 | COc1cc(CN2C[C@H]3O[C@]4(C2)CN(S(=O)(=O)c2ccc(C)cc2)[C@]2(C(C)C)CC[C@H](OCCCN(C)C)[C@H]3[C@H]42)cc(OC)c1 | 7.7 | 1.4 | inactive | > 100 |  | 
4 | Cc1ccc(S(=O)(=O)N2C[C@@]34CN(C)C[C@@H](O3)[C@H]3[C@@H](Oc5ncccn5)CC[C@]2(C(C)C)[C@H]34)cc1 | 17 | 20 |  |  |  | 
5 | COc1ccc(CCN2C[C@H]3O[C@]4(C2)CN(S(=O)(=O)c2ccc(C)cc2)[C@]2(C(C)C)C=CC(=O)[C@H]3[C@H]42)cc1 | 6.6 | 13 |  |  |  | 
6 | Cc1ccc(S(=O)(=O)N2C[C@@]34CN(C(=O)C5CC5)C[C@@H](O3)[C@H]3[C@@H](Oc5ncccn5)CC[C@]2(C(C)C)[C@H]34)cc1 | > 50 | > 40 |  |  |  | 
7 | Cc1ccc(S(=O)(=O)N2C[C@@]34CN(Cc5ccccc5)C[C@@H](O3)[C@H]3C(=O)C=C[C@]2(C(C)C)[C@H]34)cc1 | 14 | 16 |  |  |  | 
8 | Cc1ccc(S(=O)(=O)N2C[C@@]34CN(Cc5ccccc5)C[C@@H](O3)[C@H]3[C@@H](Oc5ncccn5)CC[C@]2(C(C)C)[C@H]34)cc1 | 6.3 | 6.2 |  |  |  | 
9 | Cc1ccc(S(=O)(=O)N2C[C@@]34CN(C(=O)c5ccc(F)cc5N)C[C@@H](O3)[C@@H]3[C@H]4[C@@]2(C(C)C)CC[C@@H]3O)cc1 | 20 | 14 |  |  |  | 
10 | Cc1ccc(S(=O)(=O)N2C[C@@]34CNC[C@@H](O3)[C@H]3C(=O)CC[C@]2(C(C)C)[C@H]34)cc1 | > 50 | > 50 |  |  |  | 
11 | Cc1ccc(S(=O)(=O)N2C[C@@]34CN(C(=O)c5ccc(N)cn5)C[C@@H](O3)[C@@H]3[C@H]4[C@@]2(C(C)C)CC[C@@H]3O)cc1 | > 50 | 37 |  |  |  | 
12 | COc1ccc(CCN2C[C@H]3O[C@]4(C2)CN(S(=O)(=O)c2ccc(C)cc2)[C@]2(C(C)C)C=C[C@H](O)[C@H]3[C@H]42)cc1 | 12 | 3.7 | inactive |  | inactive | 
13 | Cc1ccc(S(=O)(=O)N2C[C@@]34CN(Cc5nc6ccccc6s5)C[C@@H](O3)[C@H]3C(=O)CC[C@]2(C(C)C)[C@H]34)cc1 | 37 | 5.3 |  |  |  | 
14 | Cc1ccc(S(=O)(=O)N2C[C@@]34CN(C)C[C@@H](O3)[C@H]3C(=O)CC[C@]2(C(C)C)[C@H]34)cc1 | > 50 | > 50 |  |  |  | 
15 | Cc1ccc(S(=O)(=O)N2C[C@@]34CN(Cc5ccccc5)C[C@@H](O3)[C@H]3C(=O)CC[C@]2(C(C)C)[C@H]34)cc1 | 5.8 | 8.4 |  |  |  | 
16 | Cc1ccc(S(=O)(=O)N2C[C@@]34CN(C(=O)c5cccs5)C[C@@H](O3)[C@@H]3[C@H]4[C@@]2(C(C)C)CC[C@@H]3O)cc1 | > 50 | 16 |  |  |  | 
17 | COc1ccc(CCN2C[C@H]3O[C@]4(C2)CN(S(=O)(=O)c2ccc(C)cc2)[C@]2(C(C)C)C=C[C@H](Oc5ncccn5)[C@H]3[C@H]42)cc1 |  | > 50 |  |  |  | 
18 | COCn1ccc(N2C[C@H]3O[C@]4(C2)CN(S(=O)(=O)c2ccc(C)cc2)[C@]2(C(C)C)CC[C@H](O)[C@H]3[C@H]42)nc1=O | > 50 | > 17 |  |  |  | 
19 | Cc1ccc(S(=O)(=O)N2C[C@@]34CN(Cc5nc6ccccc6s5)C[C@@H](O3)[C@@H]3[C@H]4[C@@]2(C(C)C)CC[C@@H]3O)cc1 | 12 | 6.6 |  |  |  | 
20 | Cc1ccc(S(=O)(=O)N2C[C@@]34CN(Cc5ccccc5)C[C@@H](O3)[C@@H]3[C@H]4[C@@]2(C(C)C)C=C[C@@H]3O)cc1 | > 50 | 17 |  |  |  | 
21 | Cc1ccc(S(=O)(=O)N2C[C@@]34CN(CCc5c[nH]c6ccccc56)C[C@@H](O3)[C@@H]3[C@H]4[C@@]2(C(C)C)CC[C@@H]3O)cc1 | 13 | 8.3 |  |  |  | 
22 | Cc1ccc(S(=O)(=O)N2C[C@@]34CN(C(=O)c5cccs5)C[C@@H](O3)[C@H]3[C@@H](Oc5cc(C)nc(N)n5)CC[C@]2(C(C)C)[C@H]34)cc1 | > 50 | > 50 |  |  |  | 
23 | Nc1ncnc2c1ncn2[C@@H]1O[C@H](CSCC[C@H](N)C(=O)O)[C@@H](O)[C@H]1O [S-ADENOSYLHOMOCYSTEINE] |  |  |  | 0.22 |  | 3.9
